Measured values reported in ChEMBL document CHEMBL1148719, “Fine-tuning the amphiphilicity: a crucial parameter in the design of potent alpha-phenyl-N-tert-butylnitrone analogues” (J Med Chem, 2007).
Values belong to the compound of their own block, whether it stands above or below them.

Experiments:
Rattus norvegicus [1] = species: Rattus norvegicus; assay: Inhibition of doxorubicin-induced inactivation of mitochondrial NADH:ubiquinone oxidoreductase iron sulfur cluster N2 at 10 uM
Outline: (§1)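 Rat brain submitochondrial particles were incubated for 30 min with hydrogen peroxide, peroxynitrite or doxorubicin, with or without nitrone at 10 µM. Complex I iron sulfur cluster N2 activity was measured as ferricyanide reduction. The value is the percentage inhibition of oxidative inactivation. Data are mean ± SEM (N = 10). Controls were vehicle-treated particles exposed to oxidotoxin alone; statistics were ANOVA with Bonferroni t-test.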

Rotifers [2] = assay: Cytoprotection against hydrogen peroxide-induced toxicity in rotifer assessed as viability at 10 uM; type: functional, Rotifera
Outline: (§2)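 Whole rotifers were exposed for 24 h to oxidotoxin (hydrogen peroxide or doxorubicin, 200 µM), with nitrone antioxidant added at 10 µM. Read-out was the percentage of viable organisms. Data are mean ± SEM (N = 10). Comparison was against vehicle control by ANOVA followed by Bonferroni t-test.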

[3] = Cytoprotection in rat mixed cortical cells cultures assessed as inhibition of hydrogen peroxide-induced cell death at 10 uM after 24 hrs; type: functional
Outline: (§3)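 Mixed cortical cultures were treated for 24 h with oxidotoxin (hydrogen peroxide, peroxynitrite or doxorubicin, 200 µM), with antioxidant added at 10 µM. The value is the percentage inhibition of Trypan blue absorbance, read as enhanced cell survival. Data are mean ± SEM (N = 10). Comparison was against vehicle control by ANOVA with Bonferroni t-test.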

Rattus norvegicus [4] = species: Rattus norvegicus; assay: Inhibition of hydrogen peroxide-induced inactivation of mitochondrial NADH:ubiquinone oxidoreductase iron sulfur cluster N2 at 10 uM; outline: as §1
Rattus norvegicus [5] = species: Rattus norvegicus; assay: Inhibition of peroxynitrite-induced inactivation of mitochondrial NADH:ubiquinone oxidoreductase iron sulfur cluster N2 at 10 uM; outline: as §1
[6] = Cytoprotection in rat mixed cortical cells cultures assessed as inhibition of doxorubicin-induced cell death at 10 uM after 24 hrs; type: functional; outline: as §3
Rotifers [7] = assay: Cytoprotection against doxorubicin-induced toxicity in rotifer assessed as viability at 10 uM; type: functional, Rotifera; outline: as §2
[8] = Cytoprotection in rat mixed cortical cells cultures assessed as inhibition of peroxynitrite-induced cell death at 10 uM after 24 hrs; type: functional; outline: as §3
[9] = Toxicity against rat mixed cortical cells cultures at 10 uM; type: cell-based

Compound: CCCCCCCC(=O)NCC(C)(C)/[N+]([O-])=C/c1ccc(C(=O)NCC(=O)NC(CO)(CO)CO)cc1
inhibition (Rattus norvegicus [1]): 83.5% | Activity (Rotifers [2]): 24.1% | inhibition at 10 µM [3]: 33.8% | inhibition (Rattus norvegicus [4]): 59.2% | inhibition (Rattus norvegicus [5]): 40.5% | inhibition at 10 µM [6]: 74.3% | Activity (Rotifers [7]): 54.3% | inhibition at 10 µM [8]: 30.5%

Compound: CCCCCCCC(=O)NCC(C)(C)/[N+]([O-])=C/c1ccc(CNC(=O)[C@H](O)[C@H](O)[C@H](O[C@@H]2O[C@H](CO)[C@H](O)[C@H](O)[C@H]2O)[C@@H](O)CO)cc1
inhibition (Rattus norvegicus [1]): 90.7% | Activity (Rotifers [2]): 83% | inhibition at 10 µM [3]: 81% | inhibition (Rattus norvegicus [4]): 78.3% | inhibition (Rattus norvegicus [5]): 72.5% | inhibition at 10 µM [6]: 82% | Activity (Rotifers [7]): 85.8% | inhibition at 10 µM [8]: 61%

Compound: CCCCCCCC(=O)NCC(C)(C)/[N+]([O-])=C/c1ccccc1OCC
Activity [9]: Toxic

Compound: CC(C)(CNC(=O)CCC(F)(F)C(F)(F)C(F)(F)C(F)(F)C(F)(F)C(F)(F)F)/[N+]([O-])=C/c1ccc(CNC(=O)[C@H](O)[C@H](O)[C@H](O[C@@H]2O[C@H](CO)[C@H](O)[C@H](O)[C@H]2O)[C@@H](O)CO)cc1
inhibition (Rattus norvegicus [1]): 57.3% | Activity (Rotifers [2]): 40.6% | inhibition at 10 µM [3]: 63.4% | inhibition (Rattus norvegicus [4]): 51.9% | inhibition (Rattus norvegicus [5]): 39.3% | inhibition at 10 µM [6]: 34.9% | Activity (Rotifers [7]): 30.6% | inhibition at 10 µM [8]: 40.1%

Further lines, with some results ahead:

inhibition (Rattus norvegicus [1]): 44.3% | inhibition (Rattus norvegicus [4]): 35% | inhibition (Rattus norvegicus [5]): 27.6%
Compound: CC(C)(C)/[N+]([O-])=C/c1ccccc1
Activity (Rotifers [2]): 25.6% | inhibition at 10 µM [3]: 25% | inhibition at 10 µM [6]: 24.2% | Activity (Rotifers [7]): 18.7% | inhibition at 10 µM [8]: 20.6%

inhibition (Rattus norvegicus [1]): 13.5% | inhibition (Rattus norvegicus [4]): 25.1% | inhibition (Rattus norvegicus [5]): 17.3%
Compound: CC(C)(C)/[N+]([O-])=C\c1ccc(CNC(=O)[C@@H](O)[C@H](O)[C@H](O[C@@H]2O[C@H](CO)[C@H](O)[C@H](O)[C@H]2O)C(O)CO)cc1 (stereo partly specified)
Activity (Rotifers [2]): 18.6% | inhibition at 10 µM [3]: 18.3% | inhibition at 10 µM [6]: 18.5% | Activity (Rotifers [7]): 18.2% | inhibition at 10 µM [8]: 17.3%
